In ChEMBL document CHEMBL2311404, “Synthesis, antibacterial activity and docking of 14-membered 9-O-(3-arylalkyl) oxime 11,12-cyclic carbonate ketolides” (2013):
In brackets after ≈: the same amount, converted by molar mass.

Columns and labels:
Format in all cases: functional
[1] = tested on: Staphylococcus haemolyticus; test: Antibacterial activity against methicillin-resistant, constitutive MLS-resistant, coagulase-deficient Staphylococcus haemolyticus PU 19 expressing ermA gene by broth microdilution method
Summary of the method: (§1)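 Clinical isolates confirmed by 16S rDNA sequencing. MIC determined by broth microdilution following CLSI recommendations. Quality-control strains were S. aureus ATCC 29213 and S. pneumoniae ATCC 49619. Azithromycin and clarithromycin were run in parallel as reference agents.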

Streptococcus pneumoniae [2] = test: Antibacterial activity against penicillin-susceptible Streptococcus pneumoniae PU 09 expressing mef gene by broth microdilution method
Summary of the method: (§2)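 MIC by broth microdilution following CLSI recommendations. Clinical isolates were identified by 16S rDNA sequencing and labeled by genotype and phenotype. S. aureus ATCC 29213 and S. pneumoniae ATCC 49619 served as control strains, with azithromycin and clarithromycin as reference agents.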

Streptococcus pneumoniae [3] = test: Antibacterial activity against penicillin-resistant, constitutive MLS-resistant Streptococcus pneumoniae PU 11 expressing erm and mef genes by broth microdilution method; summary of the method: as §1
Staphylococcus aureus [4] = test: Antibacterial activity against methicillin-resistant, inducible MLS-resistant Staphylococcus aureus PU 32 expressing ermA gene by broth microdilution method; summary of the method: as §1
Streptococcus pneumoniae [5] = test: Antibacterial activity against erythromycin-sensitive Streptococcus pneumoniae ATCC 49619 by broth microdilution method; summary of the method: as §2
[6] = tested on: Staphylococcus epidermidis; test: Antibacterial activity against methicillin-susceptible, inducible MLS-resistant Staphylococcus epidermidis E 1 by broth microdilution method; summary of the method: as §1
[7] = tested on: Streptococcus dysgalactiae; test: Antibacterial activity against erythromycin-resistant Streptococcus dysgalactiae A1 expressing efflux pump by broth microdilution method; summary of the method: as §1
Staphylococcus aureus [8] = test: Antibacterial activity against erythromycin-susceptible Staphylococcus aureus ATCC 29213 by broth microdilution method; summary of the method: as §2
Streptococcus pyogenes [9] = test: Antibacterial activity against erythromycin-susceptible Streptococcus pyogenes A3 by broth microdilution method; summary of the method: as §2
Streptococcus pyogenes [10] = test: Antibacterial activity against constitutive MLS-resistant Streptococcus pyogenes A2 by broth microdilution method; summary of the method: as §1
Streptococcus pneumoniae [11] = test: Antibacterial activity against penicillin-susceptible, constitutive MLS-resistant Streptococcus pneumoniae PU 27 expressing erm gene by broth microdilution method; summary of the method: as §1
[12] = tested on: Staphylococcus epidermidis; test: Antibacterial activity against methicillin-resistant, constitutive MLS-resistant Staphylococcus epidermidis E 2 by broth microdilution method; summary of the method: as §1
Staphylococcus hominis = test: Antibacterial activity against methicillin-resistant, inducible MLS-resistant, coagulase-deficient Staphylococcus hominis E 3 by broth microdilution method; summary of the method: as §1
Staphylococcus aureus [13] = test: Antibacterial activity against methicillin-resistant, constitutive MLS-resistant Staphylococcus aureus PU 20 expressing ermC gene by broth microdilution method; summary of the method: as §1
Staphylococcus aureus [14] = test: Antibacterial activity against methicillin-sensitive, inducible MLS-resistant Staphylococcus aureus PU 64 expressing ermA gene by broth microdilution method; summary of the method: as §1

## CC[C@H]1OC(=O)[C@H](C)C(=O)[C@H](C)[C@@H](O[C@@H]2O[C@H](C)C[C@H](N(C)C)[C@H]2O)[C@](C)(OC)C[C@@H](C)/C(=N\OCC#Cc2cccc3cnccc23)[C@H](C)[C@H]2OC(=O)O[C@@]21C
[1]
  MIC: 64 µg/mL (≈ 80.6 µM)
Streptococcus pneumoniae [2]
  MIC: 0.125 µg/mL (≈ 0.157 µM)
Streptococcus pneumoniae [3]
  MIC: 32 µg/mL (≈ 40.3 µM)
Staphylococcus aureus [4]
  MIC: 0.125 µg/mL (≈ 0.157 µM)
Streptococcus pneumoniae [5]
  MIC: 0.016 µg/mL (≈ 0.0202 µM)
[6]
  MIC: 0.064 µg/mL (≈ 0.0806 µM)
[7]
  MIC: 0.125 µg/mL (≈ 0.157 µM)
Staphylococcus aureus [8]
  MIC: 0.064 µg/mL (≈ 0.0806 µM)
Streptococcus pyogenes [9]
  MIC: ≤ 0.008 µg/mL
Streptococcus pyogenes [10]
  MIC: 32 µg/mL (≈ 40.3 µM)
Streptococcus pneumoniae [11]
  MIC: 0.125 µg/mL (≈ 0.157 µM)
[12]
  MIC: 64 µg/mL (≈ 80.6 µM)
Staphylococcus hominis
  MIC: 0.125 µg/mL (≈ 0.157 µM)

## CC[C@H]1OC(=O)[C@H](C)C(=O)[C@H](C)[C@@H](O[C@@H]2O[C@H](C)C[C@H](N(C)C)[C@H]2O)[C@](C)(OC)C[C@@H](C)/C(=N\OCC#Cc2ccnc3ccccc23)[C@H](C)[C@H]2OC(=O)O[C@@]21C
[1]
  MIC: 64 µg/mL (≈ 80.6 µM)
Streptococcus pneumoniae [2]
  MIC: 0.5 µg/mL (≈ 0.63 µM)
Streptococcus pneumoniae [3]
  MIC: 32 µg/mL (≈ 40.3 µM)
Staphylococcus aureus [4]
  MIC: 0.5 µg/mL (≈ 0.63 µM)
Streptococcus pneumoniae [5]
  MIC: 0.016 µg/mL (≈ 0.0202 µM)
[6]
  MIC: 0.25 µg/mL (≈ 0.315 µM)
[7]
  MIC: 0.25 µg/mL (≈ 0.315 µM)
Staphylococcus aureus [8]
  MIC: 0.5 µg/mL (≈ 0.63 µM)
Streptococcus pyogenes [9]
  MIC: 0.016 µg/mL (≈ 0.0202 µM)
Streptococcus pyogenes [10]
  MIC: 32 µg/mL (≈ 40.3 µM)
Streptococcus pneumoniae [11]
  MIC: 1 µg/mL (≈ 1.26 µM)
[12]
  MIC: 64 µg/mL (≈ 80.6 µM)
Staphylococcus hominis
  MIC: 0.25 µg/mL (≈ 0.315 µM)

## CC[C@H]1OC(=O)[C@H](C)C(=O)[C@H](C)[C@@H](O[C@@H]2O[C@H](C)C[C@H](N(C)C)[C@H]2O)[C@](C)(OC)C[C@@H](C)/C(=N\OCC#Cc2cnc3ccccc3c2)[C@H](C)[C@H]2OC(=O)O[C@@]21C
[1]
  MIC: 128 µg/mL (≈ 161 µM)
Streptococcus pneumoniae [2]
  MIC: 0.5 µg/mL (≈ 0.63 µM)
Streptococcus pneumoniae [3]
  MIC: 64 µg/mL (≈ 80.6 µM)
Staphylococcus aureus [4]
  MIC: 0.5 µg/mL (≈ 0.63 µM)
Staphylococcus aureus [13]
  MIC: 128 µg/mL (≈ 161 µM)
Streptococcus pneumoniae [5]
  MIC: ≤ 0.008 µg/mL
[6]
  MIC: 0.25 µg/mL (≈ 0.315 µM)
[7]
  MIC: 0.5 µg/mL (≈ 0.63 µM)
Staphylococcus aureus [8]
  MIC: 0.25 µg/mL (≈ 0.315 µM)
Staphylococcus aureus [14]
  MIC: 0.25 µg/mL (≈ 0.315 µM)
Streptococcus pyogenes [9]
  MIC: ≤ 0.008 µg/mL
Streptococcus pyogenes [10]
  MIC: 64 µg/mL (≈ 80.6 µM)
Streptococcus pneumoniae [11]
  MIC: 0.5 µg/mL (≈ 0.63 µM)
[12]
  MIC: > 256 µg/mL
Staphylococcus hominis
  MIC: 0.25 µg/mL (≈ 0.315 µM)

## CC[C@H]1OC(=O)[C@H](C)C(=O)[C@H](C)[C@@H](O[C@@H]2O[C@H](C)C[C@H](N(C)C)[C@H]2O)[C@](C)(OC)C[C@@H](C)/C(=N\OCC#Cc2ccc3ncccc3c2)[C@H](C)[C@H]2OC(=O)O[C@@]21C
[1]
  MIC: 64 µg/mL (≈ 80.6 µM)
Streptococcus pneumoniae [2]
  MIC: 0.25 µg/mL (≈ 0.315 µM)
Streptococcus pneumoniae [3]
  MIC: 64 µg/mL (≈ 80.6 µM)
Staphylococcus aureus [4]
  MIC: 0.125 µg/mL (≈ 0.157 µM)
Staphylococcus aureus [13]
  MIC: 64 µg/mL (≈ 80.6 µM)
Streptococcus pneumoniae [5]
  MIC: 0.016 µg/mL (≈ 0.0202 µM)
[6]
  MIC: 0.032 µg/mL (≈ 0.0403 µM)
[7]
  MIC: 0.25 µg/mL (≈ 0.315 µM)
Staphylococcus aureus [8]
  MIC: 0.125 µg/mL (≈ 0.157 µM)
Staphylococcus aureus [14]
  MIC: 0.125 µg/mL (≈ 0.157 µM)
Streptococcus pyogenes [9]
  MIC: ≤ 0.008 µg/mL
Streptococcus pyogenes [10]
  MIC: 64 µg/mL (≈ 80.6 µM)
Streptococcus pneumoniae [11]
  MIC: 0.25 µg/mL (≈ 0.315 µM)
[12]
  MIC: > 256 µg/mL
Staphylococcus hominis
  MIC: 0.125 µg/mL (≈ 0.157 µM)

## CC[C@H]1OC(=O)[C@H](C)C(=O)[C@H](C)[C@@H](O[C@@H]2O[C@H](C)C[C@H](N(C)C)[C@H]2O)[C@](C)(OC)C[C@@H](C)/C(=N\OC/C=C/c2cnc3ccccc3c2)[C@H](C)[C@H]2OC(=O)O[C@@]21C
[1]
  MIC: > 256 µg/mL
Streptococcus pneumoniae [2]
  MIC: 0.25 µg/mL (≈ 0.314 µM)
Streptococcus pneumoniae [3]
  MIC: 32 µg/mL (≈ 40.2 µM)
Staphylococcus aureus [4]
  MIC: 0.5 µg/mL (≈ 0.628 µM)
Staphylococcus aureus [13]
  MIC: > 256 µg/mL
Streptococcus pneumoniae [5]
  MIC: 0.016 µg/mL (≈ 0.0201 µM)
[6]
  MIC: 0.032 µg/mL (≈ 0.0402 µM)
[7]
  MIC: 0.25 µg/mL (≈ 0.314 µM)
Staphylococcus aureus [8]
  MIC: 0.25 µg/mL (≈ 0.314 µM)
Staphylococcus aureus [14]
  MIC: 0.064 µg/mL (≈ 0.0804 µM)
Streptococcus pyogenes [9]
  MIC: ≤ 0.008 µg/mL
Streptococcus pyogenes [10]
  MIC: 32 µg/mL (≈ 40.2 µM)
Streptococcus pneumoniae [11]
  MIC: 0.125 µg/mL (≈ 0.157 µM)
[12]
  MIC: > 256 µg/mL
Staphylococcus hominis
  MIC: 0.064 µg/mL (≈ 0.0804 µM)

## CC[C@H]1OC(=O)[C@H](C)C(=O)[C@H](C)[C@@H](O[C@@H]2O[C@H](C)C[C@H](N(C)C)[C@H]2O)[C@](C)(OC)C[C@@H](C)/C(=N\OCCCc2cnc3ccccc3c2)[C@H](C)[C@H]2OC(=O)O[C@@]21C
[1]
  MIC: > 256 µg/mL
Streptococcus pneumoniae [2]
  MIC: 0.5 µg/mL (≈ 0.627 µM)
Streptococcus pneumoniae [3]
  MIC: 64 µg/mL (≈ 80.2 µM)
Staphylococcus aureus [4]
  MIC: 1 µg/mL (≈ 1.25 µM)
Staphylococcus aureus [13]
  MIC: > 256 µg/mL
Streptococcus pneumoniae [5]
  MIC: 0.064 µg/mL (≈ 0.0802 µM)
[6]
  MIC: 0.5 µg/mL (≈ 0.627 µM)
[7]
  MIC: 0.5 µg/mL (≈ 0.627 µM)
Staphylococcus aureus [8]
  MIC: 0.5 µg/mL (≈ 0.627 µM)
Staphylococcus aureus [14]
  MIC: 1 µg/mL (≈ 1.25 µM)
Streptococcus pyogenes [9]
  MIC: 0.016 µg/mL (≈ 0.0201 µM)
Streptococcus pyogenes [10]
  MIC: 32 µg/mL (≈ 40.1 µM)
Streptococcus pneumoniae [11]
  MIC: 1 µg/mL (≈ 1.25 µM)
[12]
  MIC: > 256 µg/mL
Staphylococcus hominis
  MIC: 2 µg/mL (≈ 2.51 µM)

## CC[C@H]1OC(=O)[C@H](C)C(=O)[C@H](C)[C@@H](O[C@@H]2O[C@H](C)C[C@H](N(C)C)[C@H]2O)[C@](C)(OC)C[C@@H](C)/C(=N\OCCCc2cncc3ccccc23)[C@H](C)[C@H]2OC(=O)O[C@@]21C
[1]
  MIC: > 256 µg/mL
Streptococcus pneumoniae [2]
  MIC: 0.5 µg/mL (≈ 0.627 µM)
Streptococcus pneumoniae [3]
  MIC: 32 µg/mL (≈ 40.1 µM)
Staphylococcus aureus [4]
  MIC: 0.5 µg/mL (≈ 0.627 µM)
Staphylococcus aureus [13]
  MIC: > 256 µg/mL
Streptococcus pneumoniae [5]
  MIC: 0.032 µg/mL (≈ 0.0401 µM)
[6]
  MIC: 0.25 µg/mL (≈ 0.313 µM)
[7]
  MIC: 0.25 µg/mL (≈ 0.313 µM)
Staphylococcus aureus [8]
  MIC: 0.125 µg/mL (≈ 0.157 µM)
Staphylococcus aureus [14]
  MIC: 0.25 µg/mL (≈ 0.313 µM)
Streptococcus pyogenes [9]
  MIC: 0.016 µg/mL (≈ 0.0201 µM)
Streptococcus pyogenes [10]
  MIC: 64 µg/mL (≈ 80.2 µM)
Streptococcus pneumoniae [11]
  MIC: 1 µg/mL (≈ 1.25 µM)
[12]
  MIC: > 256 µg/mL
Staphylococcus hominis
  MIC: 0.5 µg/mL (≈ 0.627 µM)

## CC[C@H]1OC(=O)[C@H](C)[C@@H](O[C@H]2C[C@@](C)(OC)[C@@H](O)[C@H](C)O2)[C@H](C)[C@@H](O[C@@H]2O[C@H](C)C[C@H](N(C)C)[C@H]2O)[C@](C)(O)C[C@@H](C)CN(C)[C@H](C)[C@@H](O)[C@]1(C)O [AZITHROMYCIN]
[1]
  MIC: > 256 µg/mL
Streptococcus pneumoniae [2]
  MIC: 8 µg/mL (≈ 10.7 µM)
Streptococcus pneumoniae [3]
  MIC: > 256 µg/mL
Staphylococcus aureus [4]
  MIC: 8 µg/mL (≈ 10.7 µM)
Staphylococcus aureus [13]
  MIC: > 256 µg/mL
Streptococcus pneumoniae [5]
  MIC: 0.25 µg/mL (≈ 0.334 µM)
[6]
  MIC: > 256 µg/mL
[7]
  MIC: 32 µg/mL (≈ 42.7 µM)
Staphylococcus aureus [8]
  MIC: 1 µg/mL (≈ 1.34 µM)
Staphylococcus aureus [14]
  MIC: 8 µg/mL (≈ 10.7 µM)
Streptococcus pyogenes [9]
  MIC: 0.125 µg/mL (≈ 0.167 µM)
Streptococcus pyogenes [10]
  MIC: > 256 µg/mL
Streptococcus pneumoniae [11]
  MIC: 64 µg/mL (≈ 85.4 µM)
[12]
  MIC: > 256 µg/mL
Staphylococcus hominis
  MIC: > 256 µg/mL
